Runt-CBFb FRET = Runt domain-CBFb interaction inhibition; Q01196+Q13951; Cerulean-Runt/Venus-CBFb FRET ratio 530/480, 1 h; inhibition, % at 20 µM; 0.46% of 220,000 active; AID 1496;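 active means inhibition over about 50% at 20 µM in the single-dose screen, limit read from the data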;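 further: 0% = DMSO wells and 100% = excess unlabeled CBFb competitor control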
Target sequence (Q01196 whole entry, looked up, the tested form may be a part): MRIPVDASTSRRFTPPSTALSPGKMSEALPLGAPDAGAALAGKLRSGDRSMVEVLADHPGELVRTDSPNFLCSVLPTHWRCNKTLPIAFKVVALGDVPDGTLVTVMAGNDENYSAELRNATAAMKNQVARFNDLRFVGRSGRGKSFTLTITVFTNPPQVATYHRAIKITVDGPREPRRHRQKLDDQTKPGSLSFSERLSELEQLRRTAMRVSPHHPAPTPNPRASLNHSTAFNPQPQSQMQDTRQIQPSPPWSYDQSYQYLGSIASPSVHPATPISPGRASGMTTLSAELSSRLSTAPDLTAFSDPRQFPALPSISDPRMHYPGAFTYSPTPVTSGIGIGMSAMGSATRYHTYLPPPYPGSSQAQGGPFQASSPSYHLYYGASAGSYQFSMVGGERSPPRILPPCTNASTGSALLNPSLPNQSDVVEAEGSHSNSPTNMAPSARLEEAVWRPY
Target sequence (Q13951 whole entry, looked up, the tested form may be a part): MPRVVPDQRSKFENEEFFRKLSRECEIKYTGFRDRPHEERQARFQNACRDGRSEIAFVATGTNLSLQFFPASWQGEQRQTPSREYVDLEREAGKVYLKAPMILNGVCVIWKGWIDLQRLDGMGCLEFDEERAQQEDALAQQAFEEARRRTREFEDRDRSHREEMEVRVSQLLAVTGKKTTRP
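Measured by: fluorescence energy transfer, 422 nm excitation, 530/480 nm emission; test system: Cerulean-tagged RUNX1 Runt domain (FRET donor) fusion protein; buffer or medium: Tris pH 7.5 buffer with BSA; compound: one dose, 20 µM compound, 1% DMSO; times: two 1 h room-temperature incubations shielded from light; benchmarks: unlabeled CBFb 5 µM, positive control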
CaV13 ICDI inh = Disruptors of the CACNA1D IQ motif to Ca2+-dependent inactivation inhibitor domain association, primary screening, Förster resonance energy transfer in intact living …; 0.098% of 340,000 active; inhibition, % at 12.3 µM; HEK cells, CFP/YFP FRET ICDI-IQ, plate reader, 10 min; percent FRET-ratio fall versus neutral wells;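 active means mean replicate inhibition of at least 30% and at least 1% of replicates passing that level; inconclusive means only one of the two criteria is met; inactive means neither criterion is met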;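 further: 0% = median of the neutral control wells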
RanGTP-Impb inh = inhibitors of RanGTP-importin-beta interaction, primary screen, biochemical, FRET, CFP-Ran, YFP-importin-beta, homogeneous. AID 2216. cell-free CFP-Ran/YFP-importin-beta FRET ratio. inhibition, % (no concentration beside the values). 1.1% of 300,000 active;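 active means more than half of the replicate wells show a fall in the fluorescence ratio signal beyond about 16%, limit read from the data, passing the limit was not always enough; inconclusive means exactly half of the replicate wells pass the set limit; inactive means fewer than half of replicates pass the limit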;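 further: 0% = DMSO wells and 100% = Ran loaded with GDP instead of GTP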
HDAC3 inhib = inhibitors of human histone deacetylase 3 | recombinant HDAC3, fluorogenic peptide/trypsin coupled, fluorescence | inhibition, % at 8.3 µM | 0.15% of 320,000 active; in the data active means inhibition above about 26%, passing the limit was not always enough; inconclusive means no clear call, values can overlap the other calls
Runt-SMMHC FRET = inhibitors of human RUNX1 Runt domain binding to CBFb-SMMHC; Q01196+Q13951; Cerulean-Runt/Venus-CBFb-SMMHC FRET ratio 530/480, 1 h; inhibition, % at 20 µM; 0.74% of 220,000 active; AID 1434;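 active means mean inhibition across duplicate retests at 20 µM reaching about 50%, limit read from the data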;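 further: 0% = DMSO wells and 100% = wells with excess untagged CBFb-SMMHC; inhibitors lower the FRET ratio by blocking Runt binding to CBFb-SMMHC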
LANA-H2B inh = blocks KSHV LANA binding to histone H2A/H2B; Q9QR71; cell-free LANA-H2A/H2B peptide, fluorescence polarization; inhibition, % (test concentration not listed); 0.6% of 320,000 active; in the data active means inhibition mostly above about 10%, no sharp cut-off; inactive means mostly below about 6.7%
* hit, by the source's call; i = inactive; ? = inconclusive; . = no result shown; + = active, no number; ! = a repeat was not active. Sampled rows, rich in hits. Any-hit rate of the full collection: about 1.9%.

SMILES | Runt-CBFb FRET | CaV13 ICDI inh | RanGTP-Impb inh | HDAC3 inhib | Runt-SMMHC FRET | LANA-H2B inh
Cc1cccc(S(=O)(=O)C(C#N)c2nc3ccccc3nc2N2CC(C)OC(C)C2)c1 (stereo not given) | -14.8 | -11.1 | ? | -6.0 | 26.6 | -0.1
COC(=O)c1ccc(OC(=O)c2cccs2)cc1 | -10.5 | -4.4 | -3.9 | 63.0* | 2.8 | -0.1
COC(=O)c1c(NC(C)=O)sc2c1CCCC2 | -0.4 | -1.3 | -4.3 | -0.4 | -8.0 | 8.1
C[n+]1ccccc1/C=N/O | -1.4 | -4.4 | -2.6 | -4.6 | 3.5 | 18.2*!
N=c1c(C(=O)NC2CCCCC2)cc2c(=O)n3ccccc3nc2n1Cc1cccnc1 | . | 13.4 | + | -15.8 | . | -1.0
Cc1ccc(Cl)cc1N1CCN(C(=O)C2CCN(S(C)(=O)=O)CC2)CC1 | -1.8 | 6.0 | -3.7 | 0.1 | 0.5 | 13.1*
N=c1c(C(=O)NCc2ccc(F)cc2)cc2c(=O)n3ccccc3nc2n1Cc1cccnc1 | 19.5 | 15.2 | 180.6* | -347.5 | 59.0* | -0.4
O=C1c2cnc3ncnn3c2CC2c3ccccc3CCN12 (stereo not given) | 13.6 | -1.8 | 4.3 | -5.5 | 35.5 | -2.8
CCn1c(=O)cc(OCC(=O)N2CCCC2)c2ccccc21 | 1.2 | -1.9 | -2.0 | 1.4 | 1.6 | -2.2
COCCCn1c(C(=O)N2CCOCC2)cc2c(=O)n3cccc(C)c3nc21 | . | -3.1 | -1.5 | -18.8 | . | -11.8
CC1Cc2cc(S(=O)(=O)NCc3ccccc3)ccc2N1C(=O)C1CCC1 (stereo not given) | . | -14.5 | 0.8 | -2.6 | . | -0.9
COCCN(C(=O)/C=C/c1ccccc1)c1nnc(-c2cccnc2)s1 | -2.2 | -3.9 | -2.6 | -4.5 | 1.0 | 56.1*
CCOc1ccc2nc(NCCNC(=O)Nc3cccc(C)c3)c(C#N)cc2c1 | 88.0* | -5.0 | -1.8 | -7.5 | 38.3 | 5.0
Cc1ccccc1Nc1nc(N)nc(CSCC(=O)Nc2cccc(Br)c2)n1 | -3.0 | -2.0 | -2.1 | -1.5 | -0.6 | -2.3
CN(CCOC(=O)c1cccc(F)c1)Cc1ccccc1 | 1.4 | -3.7 | 3.6 | -3.6 | -0.2 | 11.0*
COC(=O)[C@]1(Cc2ccccc2)N[C@H](CN(C)C(=O)C2CCCCC2)[C@@H]2C(=O)N(C)C(=O)[C@@H]21 | . | -4.8 | . | . | . | .
COc1ccc(/C(C)=C2/SC(=S)N(CCC(=O)O)C2=O)cc1 | -0.8 | -5.0 | -1.9 | 7.8 | -3.6 | -5.2
C=CCn1c(=N)c(C(=O)NCCCOC)cc2c(=O)n3ccccc3nc21 | 8.7 | 14.2 | 174.6* | i | 81.6* | 3.1
CCOc1ccc(N2C(=O)C3ON(c4ccccc4)C(c4ccco4)C3C2=O)cc1 (stereo not given) | -1.8 | -4.0 | -4.1 | -0.6 | 1.0 | 11.4*
CCOCCCNc1nc2c(-c3ccccc3)nnn2c2ccccc12 | -4.9 | -5.8 | 33.7* | -4.7 | -3.3 | -6.1
COc1cc(/C=C2\SC(c3ccc(C)cc3)=NC2=O)cc(OC)c1OC | -7.2 | . | -0.6 | -1.0 | -101.7 | -2.9
CC1CCCN(C(=O)CCS(=O)(=O)c2ccc3c(c2)NC(=O)C(C)S3)C1 (stereo not given) | . | . | -1.3 | -0.6 | . | -3.0
CCCNC(=O)COC(=O)c1cc2c(=O)n3ccccc3nc2s1 | 83.1* | -18.6 | 6.2 | -6.5 | 120.8* | -1.6
COc1ccc2oc(=O)c(C(=O)OCc3ccccc3)cc2c1 | . | -5.3 | 18.5* | 2.9 | . | 1.7
N=c1c(C(=O)NC2CCCCC2)cc2c(=O)n3ccccc3nc2n1Cc1ccccc1 | . | 11.0 | 180.1* | -407.6 | . | 1.8
SMILES | Runt-CBFb FRET | CaV13 ICDI inh | RanGTP-Impb inh | HDAC3 inhib | Runt-SMMHC FRET | LANA-H2B inh
CCc1ccc2oc(-c3ccc(OC)cc3)cc(=Nc3c(C)n(C)n(-c4ccccc4)c3=O)c2c1 | -10.4 | 0.5 | -0.5 | -12.4 | -6.9 | -5.3
Clc1ccc(CNCCCSc2ncccn2)cc1 | . | -2.2 | -1.5 | -0.2 | . | 2.5
Cc1cc(C)cc(NC(=O)CCN2C(=O)c3ccccc3S2(=O)=O)c1 | . | -8.8 | 2.5 | 5.7 | . | 2.2
COc1ccc(-c2cc(C(=O)N3CCN(c4ccccc4OC)CC3)no2)cc1 | . | -2.6 | 5.7 | 1.0 | . | 19.8*
C=CCNc1nc2ccccc2nc1NS(=O)(=O)c1ccc(Br)cc1 | . | -20.8 | 0.1 | -2.6 | . | -5.2
CCCCNS(=O)(=O)c1ccc2nc(-c3cccnc3)cc(C(=O)NCC(OC)OC)c2c1 | . | -12.1 | -0.7 | 2.3 | . | -2.2
CCCC(=O)NNC(=O)CCC(=O)NCc1ccccc1 | 0.3 | -5.6 | 3.0 | 2.9 | -0.7 | 1.4
Cc1cc(=O)oc2c(CN3CCCC3)c(O)c(Cl)cc12 | . | -3.8 | 6.5 | -308.4 | . | 5.1
CC(C)C1COC(c2cccn2Cc2ccccc2Cl)=N1 (stereo not given) | -2.5 | ? | 1.1 | -2.8 | 0.0 | 19.6*
Cn1ncc([N+](=O)[O-])c1C(=O)Nc1ccccc1Cl | . | -3.4 | 3.9 | 2.9 | . | 13.1*
COc1ccc(NC(=O)C2CCCN(c3nn4c(=O)cc(C)nc4s3)C2)c(OC)c1 (stereo not given) | . | -7.0 | -3.9 | 3.0 | . | 10.9*
O=C(O)/C(=C\c1cccc(OCc2ccccc2)c1)c1ccc(F)cc1 | . | -4.3 | 2.4 | 3.4 | . | 10.5*
CC(C)(C)OC(=O)NCCCC[C@H](NC(=O)c1[nH]cnc1C(=O)Nc1ccccc1)C(=O)OC(C)(C)C | -5.3 | -9.9 | 0.9 | 36.7* | -4.4 | 0.1
O=Cc1ccc(C(=O)OCC(=O)Nc2ccc(F)cc2F)cc1 | . | -4.8 | 3.9 | 2.5 | . | -7.8
CCc1ccccc1NC(=O)CSc1nnc(C2CC2)n1CC1CCCO1 (stereo not given) | . | -2.5 | 4.7 | 0.5 | . | 19.4*
O=[N+]([O-])c1ccc(N/N=C/c2ccc[nH]2)cc1 | 5.8 | -6.2 | . | 17.7 | -15.2 | +
O=C(COC(=O)c1ccc(Br)o1)NC1CCCCC1 | 0.1 | -4.3 | -3.0 | -1.1 | 0.7 | -2.4
Cc1cc(Nc2c(C)n(C)n(-c3ccccc3)c2=O)n2c(nc3ccccc32)c1C#N | 32.4 | -0.8 | 107.1* | 2.2 | 54.3 | -3.1
C/C=C/c1ccc(OCCCCN2CCN(CC)CC2)c(OC)c1 | -2.5 | -0.9 | 7.8 | -5.1 | 0.1 | 1.9
N=c1oc2c3c4c(cc2cc1C(=O)Nc1ccccc1)CCCN4CCC3 | 32.4 | . | 133.4* | 2.3 | 60.9* | 7.5
CC1C/C(=N\NC(=O)c2ccc([N+](=O)[O-])cc2)CC(C)(C)C1 (stereo not given) | -0.7 | -7.1 | 0.9 | 0.2 | 1.4 | 2.3

Source: PubChem BioAssay
